Key:
[1] = Growth inhibition of human BSY1 cells after 48 hrs by SRB assay; type: functional; conditions: BSY-1, 48 h
PC-3 = test: Growth inhibition of human PC3 cells after 48 hrs by SRB assay; type: functional; conditions: PC-3, 48 h
St-4 = test: Growth inhibition of human St-4 cells after 48 hrs by SRB assay; type: functional; conditions: St-4, 48 h
NCI-H23 = test: Growth inhibition of human NCI-H23 cells after 48 hrs by SRB assay; type: functional; conditions: NCI-H23, 48 h
HCT-15 = test: Growth inhibition of human HCT15 cells after 48 hrs by SRB assay; type: functional; conditions: HCT-15, 48 h
NCI-H226 = test: Growth inhibition of human NCI-H226 cells after 48 hrs by SRB assay; type: functional; conditions: NCI-H226, 48 h
MKN-7 = test: Growth inhibition of human MKN7 cells after 48 hrs by SRB assay; type: functional; conditions: MKN-7, 48 h
[2] = Reversal of multidrug resistance in human 2780AD cells assessed as [3H]vincristine accumulation at 10 ug/mL after 2 hrs relative to control; type: functional, A2780 ADR
In short: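 Multidrug-resistant human ovarian cancer 2780AD cells were exposed to taxoids at 0.1, 1 or 10 µg/mL. Radiolabelled vincristine accumulated in the cells was measured as dpm/well, using means of triplicate determinations. Results are expressed as % of vincristine accumulated relative to the control experiment. They were also scored on a seven-level index according to the range of relative accumulation.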

[3] = Reversal of multidrug resistance in human 2780AD cells assessed as [3H]vincristine accumulation at 10 ug/mL after 2 hrs relative to verapamil; type: functional, A2780 ADR
ACHN = test: Growth inhibition of human ACHN cells after 48 hrs by SRB assay; type: functional
DU-145 = test: Growth inhibition of human DU145 cells after 48 hrs by SRB assay; type: functional; conditions: DU-145, 48 h
SF-268 = test: Growth inhibition of human SF268 cells after 48 hrs by SRB assay; type: functional; conditions: SF-268, 48 h
HT-29 = test: Growth inhibition of human HT-29 cells after 48 hrs by SRB assay; type: functional; conditions: HT-29, 48 h
OVCAR-8 = test: Growth inhibition of human OVCAR8 cells after 48 hrs by SRB assay; type: functional; conditions: OVCAR-8, 48 h
DMS-114 = test: Growth inhibition of human DMS114 cells after 48 hrs by SRB assay; type: functional; conditions: DMS-114, 48 h
DMS-273 = test: Growth inhibition of human DMS273 cells after 48 hrs by SRB assay; type: functional; conditions: DMS-273, 48 h
MKN-28 = test: Growth inhibition of human MKN28 cells after 48 hrs by SRB assay; type: functional; conditions: MKN-28, 48 h
SF-295 = test: Growth inhibition of human SF295 cells after 48 hrs by SRB assay; type: functional; conditions: SF-295, 48 h
MKN-74 = test: Growth inhibition of human MKN74 cells after 48 hrs by SRB assay; type: functional; conditions: MKN-74, 48 h
SNB-75 = test: Growth inhibition of human SNB75 cells after 48 hrs by SRB assay; type: functional; conditions: SNB-75, 48 h
[4] = Growth inhibition of human HBC5 cells after 48 hrs by SRB assay; type: functional; conditions: HBC5, 48 h
[5] = read-out: LC50 (the source's name)
[6] = read-out: pLC50 (the source's name) (converted)

Question: For `C=C1[C@@H](OC(C)=O)CC[C@]2(C)[C@@H]1C[C@@H]1C[C@H](OC(C)=O)C(C)=C([C@@H](O)[C@@H]2OC(=O)/C=C/c2ccccc2)C1(C)C`, which GI50 ([1]; read-out: GI50) is on record?
Answer: 6.9 µM

Question: And the TGI ([1]; read-out: TGI)?
Answer: 82 µM

Question: What about the GI50 ([1]; read-out: pGI50 (converted)) of the same compound?
Answer: 6.92 µM

Question: What about the TGI ([1]; read-out: pTGI (converted)) of the same compound?
Answer: 87.1 µM

Question: And the GI50 (PC-3; read-out: GI50)?
Answer: 5.2 µM

Question: And the TGI (PC-3; read-out: TGI)?
Answer: 100 µM

Question: What about the GI50 (PC-3; read-out: pGI50 (converted)) of the same compound?
Answer: 5.25 µM

Question: And the TGI (PC-3; read-out: pTGI (converted))?
Answer: 100 µM

Question: What about the GI50 (St-4; read-out: GI50) of the same compound?
Answer: 24 µM

Question: And the CC50 (St-4; [5])?
Answer: 100 µM

Question: And the TGI (St-4; read-out: TGI)?
Answer: 100 µM

Question: And the GI50 (St-4; read-out: pGI50 (converted))?
Answer: 24 µM

Question: What about the CC50 (St-4; [6]) of the same compound?
Answer: 100 µM

Question: And the TGI (St-4; read-out: pTGI (converted))?
Answer: 100 µM

Question: And the GI50 (NCI-H23; read-out: GI50)?
Answer: > 100 µM

Question: And the CC50 (NCI-H23; [5])?
Answer: 100 µM

Question: And the TGI (NCI-H23; read-out: TGI)?
Answer: 100 µM

Question: What about the GI50 (NCI-H23; read-out: pGI50 (converted)) of the same compound?
Answer: > 100 µM

Question: And the CC50 (NCI-H23; [6])?
Answer: 100 µM

Question: What about the TGI (NCI-H23; read-out: pTGI (converted)) of the same compound?
Answer: 100 µM

Question: What about the GI50 (HCT-15; read-out: GI50) of the same compound?
Answer: 29 µM

Question: And the CC50 (HCT-15; [5])?
Answer: > 100 µM

Question: And the TGI (HCT-15; read-out: TGI)?
Answer: 100 µM

Question: What about the GI50 (HCT-15; read-out: pGI50 (converted)) of the same compound?
Answer: 28.8 µM

Question: And the CC50 (HCT-15; read-out: pLC50 (converted))?
Answer: > 100 µM

Question: What about the TGI (HCT-15; read-out: pTGI (converted)) of the same compound?
Answer: 100 µM

Question: What about the GI50 (NCI-H226; read-out: GI50) of the same compound?
Answer: 21 µM

Question: And the CC50 (NCI-H226; [5])?
Answer: 100 µM

Question: And the TGI (NCI-H226; read-out: TGI)?
Answer: 100 µM

Question: What about the GI50 (NCI-H226; read-out: pGI50 (converted)) of the same compound?
Answer: 83.2 µM

Question: What about the CC50 (NCI-H226; [6]) of the same compound?
Answer: 100 µM

Question: And the TGI (NCI-H226; read-out: pTGI (converted))?
Answer: 100 µM

Question: What about the GI50 (MKN-7; read-out: GI50) of the same compound?
Answer: 5.1 µM

Question: What about the CC50 (MKN-7; [5]) of the same compound?
Answer: 100 µM

Question: And the TGI (MKN-7; read-out: TGI)?
Answer: 100 µM

Question: What about the GI50 (MKN-7; read-out: pGI50 (converted)) of the same compound?
Answer: 5.13 µM

Question: And the CC50 (MKN-7; [6])?
Answer: 100 µM

Question: What about the TGI (MKN-7; read-out: pTGI (converted)) of the same compound?
Answer: 100 µM

Question: What about the Activity [2] of the same compound?
Answer: 648%

Question: What about the Activity [3] of the same compound?
Answer: 122%

Question: What about the GI50 (ACHN; read-out: GI50) of the same compound?
Answer: 87 µM

Question: What about the CC50 (ACHN; [5]) of the same compound?
Answer: 100 µM

Question: And the TGI (ACHN; read-out: TGI)?
Answer: 100 µM

Question: And the GI50 (ACHN; read-out: pGI50 (converted))?
Answer: 89.1 µM

Question: And the CC50 (ACHN; [6])?
Answer: 100 µM

Question: What about the TGI (ACHN; read-out: pTGI (converted)) of the same compound?
Answer: 100 µM

Question: And the GI50 (DU-145; read-out: GI50)?
Answer: > 100 µM

Question: And the CC50 (DU-145; [5])?
Answer: 100 µM

Question: What about the TGI (DU-145; read-out: TGI) of the same compound?
Answer: 100 µM

Question: What about the GI50 (DU-145; read-out: pGI50 (converted)) of the same compound?
Answer: > 100 µM

Question: And the CC50 (DU-145; [6])?
Answer: 100 µM

Question: What about the TGI (DU-145; read-out: pTGI (converted)) of the same compound?
Answer: 100 µM

Question: What about the GI50 (SF-268; read-out: GI50) of the same compound?
Answer: 43 µM

Question: And the CC50 (SF-268; [5])?
Answer: 100 µM

Question: And the TGI (SF-268; read-out: TGI)?
Answer: 100 µM

Question: And the GI50 (SF-268; read-out: pGI50 (converted))?
Answer: 10.7 µM

Question: What about the CC50 (SF-268; [6]) of the same compound?
Answer: 100 µM

Question: And the TGI (SF-268; read-out: pTGI (converted))?
Answer: 100 µM

Question: What about the GI50 (HT-29; read-out: GI50) of the same compound?
Answer: 43 µM

Question: What about the CC50 (HT-29; [5]) of the same compound?
Answer: > 100 µM

Question: And the TGI (HT-29; read-out: TGI)?
Answer: 100 µM

Question: And the GI50 (HT-29; read-out: pGI50 (converted))?
Answer: 41.7 µM

Question: And the CC50 (HT-29; read-out: pLC50 (converted))?
Answer: > 100 µM

Question: And the TGI (HT-29; read-out: pTGI (converted))?
Answer: 100 µM

Question: What about the GI50 (OVCAR-8; read-out: GI50) of the same compound?
Answer: > 100 µM

Question: And the TGI (OVCAR-8; read-out: TGI)?
Answer: 100 µM

Question: And the GI50 (OVCAR-8; read-out: pGI50 (converted))?
Answer: > 100 µM

Question: And the TGI (OVCAR-8; read-out: pTGI (converted))?
Answer: 100 µM

Question: And the GI50 (DMS-114; read-out: GI50)?
Answer: 7.8 µM

Question: What about the CC50 (DMS-114; [5]) of the same compound?
Answer: 100 µM

Question: And the TGI (DMS-114; read-out: TGI)?
Answer: 100 µM

Question: What about the GI50 (DMS-114; read-out: pGI50 (converted)) of the same compound?
Answer: 7.76 µM

Question: What about the CC50 (DMS-114; [6]) of the same compound?
Answer: 100 µM

Question: What about the TGI (DMS-114; read-out: pTGI (converted)) of the same compound?
Answer: 100 µM

Question: And the GI50 (DMS-273; read-out: GI50)?
Answer: 4.2 µM

Question: And the CC50 (DMS-273; [5])?
Answer: 100 µM

Question: What about the TGI (DMS-273; read-out: TGI) of the same compound?
Answer: 100 µM

Question: What about the GI50 (DMS-273; read-out: pGI50 (converted)) of the same compound?
Answer: 4.17 µM

Question: And the CC50 (DMS-273; [6])?
Answer: 100 µM

Question: What about the TGI (DMS-273; read-out: pTGI (converted)) of the same compound?
Answer: 100 µM

Question: And the GI50 (MKN-28; read-out: GI50)?
Answer: 12 µM

Question: And the CC50 (MKN-28; [5])?
Answer: > 100 µM

Question: And the TGI (MKN-28; read-out: TGI)?
Answer: 100 µM

Question: And the GI50 (MKN-28; read-out: pGI50 (converted))?
Answer: 11.7 µM

Question: And the CC50 (MKN-28; read-out: pLC50 (converted))?
Answer: > 100 µM

Question: What about the TGI (MKN-28; read-out: pTGI (converted)) of the same compound?
Answer: 100 µM

Question: What about the GI50 (SF-295; read-out: GI50) of the same compound?
Answer: 10 µM

Question: And the TGI (SF-295; read-out: TGI)?
Answer: 100 µM

Question: And the GI50 (SF-295; read-out: pGI50 (converted))?
Answer: 10.5 µM

Question: And the TGI (SF-295; read-out: pTGI (converted))?
Answer: 100 µM

Question: What about the GI50 (MKN-74; read-out: GI50) of the same compound?
Answer: 9.5 µM

Question: And the CC50 (MKN-74; [5])?
Answer: 100 µM

Question: And the TGI (MKN-74; read-out: TGI)?
Answer: 100 µM

Question: What about the GI50 (MKN-74; read-out: pGI50 (converted)) of the same compound?
Answer: 9.55 µM

Question: What about the CC50 (MKN-74; [6]) of the same compound?
Answer: 100 µM

Question: And the TGI (MKN-74; read-out: pTGI (converted))?
Answer: 100 µM

Question: And the GI50 (SNB-75; read-out: GI50)?
Answer: 7.3 µM

Question: And the CC50 (SNB-75; [5])?
Answer: 100 µM

Question: What about the TGI (SNB-75; read-out: TGI) of the same compound?
Answer: 68 µM

Question: And the GI50 (SNB-75; read-out: pGI50 (converted))?
Answer: 7.24 µM

Question: What about the CC50 (SNB-75; [6]) of the same compound?
Answer: 100 µM

Question: What about the TGI (SNB-75; read-out: pTGI (converted)) of the same compound?
Answer: 67.6 µM

Question: And the CC50 [4, 5]?
Answer: 100 µM

Question: What about the TGI ([4]; read-out: TGI) of the same compound?
Answer: 100 µM

Question: What about the GI50 ([4]; read-out: pGI50 (converted)) of the same compound?
Answer: > 100 µM

Question: What about the CC50 [4, 6] of the same compound?
Answer: 100 µM

Question: And the TGI ([4]; read-out: pTGI (converted))?
Answer: 100 µM

From ChEMBL document CHEMBL1146459, “Production of biologically active taxoids by a callus culture of Taxus cuspidata” (2004)
